Experimental data: ChEMBL document CHEMBL1125311, “Inhibition of human leukocyte elastase. 4. Selection of a substituted cephalosporin (L-658,758) as a topical aerosol” (J Med Chem, 1992)

Tests used:
Cricetinae gen. sp. [1] = test: Compound was evaluated in vivo for inhibition of HLE-induced hemorrhage in hamster lung at 400 microg, 5 min after administration; assay type: functional, Cricetulus griseus
[2] = molecular target: T1, Neutrophil elastase (Homo sapiens) (UniProt P08246)
T1 sequence (whole entry): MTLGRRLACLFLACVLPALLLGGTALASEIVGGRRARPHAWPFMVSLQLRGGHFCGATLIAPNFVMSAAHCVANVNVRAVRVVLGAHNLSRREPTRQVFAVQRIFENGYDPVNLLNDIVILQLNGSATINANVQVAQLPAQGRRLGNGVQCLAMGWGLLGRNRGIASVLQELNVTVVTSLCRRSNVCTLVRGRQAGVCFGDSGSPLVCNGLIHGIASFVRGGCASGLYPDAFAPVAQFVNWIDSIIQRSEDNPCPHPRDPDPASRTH

Cricetinae gen. sp. [3] = test: Compound was evaluated in vivo for inhibition of HLE-induced hemorrhage in hamster lung at 100 microg, 90 min after administration; assay type: functional, Cricetulus griseus
Cricetinae gen. sp. [4] = test: Compound was evaluated in vivo for inhibition of HLE-induced hemorrhage in hamster lung at 100 microg, 30 min after administration; assay type: functional, Cricetulus griseus
Procedure, shortened: (§1)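 Hamster, intratracheal dosing of compound (per animal) 30 min before IT instillation of 50 μg HLE (50 units in Experimental); hemorrhage read 3 h later: lungs lavaged with saline, hemoglobin in lavage measured at 414 nm. Percent inhibition from drug-treated vs vehicle-treated hemorrhage; three animals per dose and time. Titration at 100, 30, 10, 3 μg/animal gives ED50.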

Cricetinae gen. sp. [5] = test: Compound was evaluated in vivo for inhibition of HLE-induced hemorrhage in hamster lung at 200 microg, 3h after administration prior to HLE; assay type: functional, Cricetulus griseus
Procedure, shortened: (§2)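 Hamster duration protocol: 200 μg/animal given intratracheally 60, 120, 180 or 240 min before IT HLE instillation; hemorrhage scored after 3 h as hemoglobin (414 nm) in saline lung lavage, relative to vehicle-treated animals; three animals per point. T50 taken as time at which 50% inhibition is still obtained.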

Cricetinae gen. sp. [6] = test: Compound was evaluated in vivo for inhibition of HLE-induced hemorrhage in hamster lung at 10 microg, 30 min after administration prior to HLE; assay type: functional, Cricetulus griseus; procedure, shortened: as §1
Cricetinae gen. sp. [7] = test: Compound was evaluated in vivo for inhibition of HLE-induced hemorrhage in hamster lung at 200 microg, 2 hr after administration prior to HLE; assay type: functional, Cricetulus griseus; procedure, shortened: as §2
Cricetinae gen. sp. [8] = test: Compound was evaluated in vivo for inhibition of HLE-induced hemorrhage in hamster lung at 100 microg, 30 min after administration prior to HLE; assay type: functional, Cricetulus griseus; procedure, shortened: as §1
Cricetinae gen. sp. [9] = test: Compound was evaluated in vivo for inhibition of HLE-induced hemorrhage in hamster lung at 30 microg, 30 min after administration prior to HLE
Cricetinae gen. sp. [10] = test: Compound was evaluated in vivo for inhibition of HLE-induced hemorrhage in hamster lung at 200 microg, 1 hr after administration prior to HLE; assay type: functional, Cricetulus griseus; procedure, shortened: as §2
Cricetinae gen. sp. [11] = test: Compound was evaluated in vivo for inhibition of HLE-induced hemorrhage in hamster lung at 3 microg, 30 min after administration prior to HLE; assay type: functional, Cricetulus griseus; procedure, shortened: as §1
Cricetinae gen. sp. [12] = test: Compound was evaluated in vivo for inhibition of HLE-induced hemorrhage in hamster lung at 200 microg, 4 hr after administration prior to HLE; assay type: functional, Cricetulus griseus; procedure, shortened: as §2
Cricetinae gen. sp. [13] = test: Compound was evaluated in vivo for inhibition of HLE-induced hemorrhage in hamster lung at 400 microg, 30 min after administration; assay type: functional, Cricetulus griseus
Cricetinae gen. sp. [14] = test: Compound was evaluated in vivo for lung hemorrhage inhibitory activity at 200 microg, 1 hr after administration prior to HLE; assay type: functional, Cricetulus griseus; procedure, shortened: as §2
Cricetinae gen. sp. [15] = test: Compound was evaluated in vivo for inhibition of HLE-induced hemorrhage in hamster lung at 10microg, 30 min after administration prior to HLE; assay type: functional, Cricetulus griseus; procedure, shortened: as §1
Cricetinae gen. sp. [16] = test: Compound was evaluated in vivo for inhibition of HLE-induced hemorrhage in hamster lung at 30microg, 30 min after administration prior to HLE; assay type: functional, Cricetulus griseus; procedure, shortened: as §1
Cricetinae gen. sp. [17] = test: Compound was evaluated in vivo for inhibition of HLE-induced hemorrhage in hamster lung at 100 microg 30 min after administration; assay type: functional, Cricetulus griseus; procedure, shortened: as §1
Cricetinae gen. sp. [18] = test: Compound was evaluated in vivo for inhibition of HLE-induced hemorrhage in hamster lung at 30 microg 30 min after administration; assay type: functional, Cricetulus griseus; procedure, shortened: as §1
Cricetinae gen. sp. [19] = test: Compound was evaluated in vivo for inhibition of HLE-induced hemorrhage in hamster lung at 30 microg, 30 min after administration prior to HLE; assay type: functional, Cricetulus griseus; procedure, shortened: as §1

SMILES: CO[C@H]1C(=O)N2C(C(=O)OC(C)(C)C)=C(COC(=O)CCC(=O)O)CS(=O)(=O)[C@H]12
- Inhibition (Cricetinae gen. sp. [1]): 98%

SMILES: CO[C@H]1C(=O)N2C(C(=O)OC(C)(C)C)=C(COC(=O)N[C@@H](Cc3ccccc3)C(=O)O)CS(=O)(=O)[C@H]12
- k obs / 1 [2]: 63900 M⁻¹ s⁻¹
- Inhibition (Cricetinae gen. sp. [3]): 10%
- Inhibition (Cricetinae gen. sp. [4]): 87%

SMILES: CO[C@H]1C(=O)N2C(C(=O)N(C)[C@@H](C)C(=O)O)=C(COC(C)=O)CS(=O)(=O)[C@H]12
- Inhibition (Cricetinae gen. sp. [5]): 47%
- Inhibition (Cricetinae gen. sp. [6]): 78%
- Inhibition (Cricetinae gen. sp. [7]): 81%
- Inhibition (Cricetinae gen. sp. [8]): 96%
- k obs / 1 [2]: 500 M⁻¹ s⁻¹
- Inhibition (Cricetinae gen. sp. [9]): 89%
- Inhibition (Cricetinae gen. sp. [10]): 94%
- Inhibition (Cricetinae gen. sp. [11]): 50%
- Inhibition (Cricetinae gen. sp. [12]): 21%

SMILES: CO[C@H]1C(=O)N2C(C(=O)NC(C)(C)C)=C(COC(C)=O)CS(=O)(=O)[C@H]12
- k obs / 1 [2]: 2200 M⁻¹ s⁻¹
- Inhibition (Cricetinae gen. sp. [13]): -5%

SMILES: CO[C@H]1C(=O)N2C(C(=O)N3CC(O)CC3C(=O)O)=C(COC(C)=O)CS(=O)(=O)[C@H]12 (stereo not given in full)
- Inhibition (Cricetinae gen. sp. [5]): 4%
- Inhibition (Cricetinae gen. sp. [7]): 81%
- Inhibition (Cricetinae gen. sp. [8]): 98%
- k obs / 1 [2]: 900 M⁻¹ s⁻¹
- Inhibition (Cricetinae gen. sp. [14]): 86%
- Inhibition (Cricetinae gen. sp. [15]): 78%
- Inhibition (Cricetinae gen. sp. [12]): 17%
- Inhibition (Cricetinae gen. sp. [16]): 95%

SMILES: CO[C@H]1C(=O)N2C(C(=O)OC(C)(C)C)=C(CSc3nnnn3CC(=O)O)CS(=O)(=O)[C@H]12
- k obs / 1 [2]: 3700 M⁻¹ s⁻¹
- Inhibition (Cricetinae gen. sp. [17]): 89%
- Inhibition (Cricetinae gen. sp. [18]): 77%

SMILES: CO[C@H]1C(=O)N2C(C(=O)N(C)[C@H](C)C(=O)O)=C(COC(C)=O)CS(=O)(=O)[C@H]12
- Inhibition (Cricetinae gen. sp. [19]): 90%
- Inhibition (Cricetinae gen. sp. [6]): 29%
- Inhibition (Cricetinae gen. sp. [8]): 97%
- k obs / 1 [2]: 900 M⁻¹ s⁻¹
